Laboratory results: ChEMBL document CHEMBL2412955, “Synthesis and antibacterial activities of N-substituted-glycinyl 1H-1,2,3-triazolyl oxazolidinones” (2013)
Converted amounts (≈) assume the structure as drawn.

How the values were obtained:
Format in all cases: functional
[1] = tested on: Moraxella catarrhalis; test: Antibacterial activity against Moraxella catarrhalis clinical isolate 125 after 18 hrs by NCCLS agar dilution method; conditions: clinical isolate 125, 18 h
How it was run: (§1)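 NCCLS agar dilution on Mueller-Hinton agar with 5% sheep blood added to support growth. Drug dilutions 0.12–64 µg/ml. Test agents in 80% DMSO in water, linezolid in 40% water in ethanol. Final inoculum 10^7 CFU/ml, 18 h at 35 °C. MIC read as the lowest concentration with no visible growth.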

[2] = tested on: Moraxella catarrhalis; test: Antibacterial activity against Moraxella catarrhalis clinical isolate 1 after 18 hrs by NCCLS agar dilution method; conditions: clinical isolate 1, 18 h; how it was run: as §1
[3] = tested on: Enterococcus; test: Antibacterial activity against vancomycin-susceptible Enterococcus after 18 hrs by NCCLS agar dilution method
How it was run: (§2)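 Clinical isolates were tested by agar dilution on Mueller-Hinton agar with drug dilutions from 0.12 to 64 µg/ml. Test compounds were dissolved in 80% DMSO in water. Final inoculum was 10^7 CFU/ml, incubated at 35 °C for 18 h. MIC was the lowest concentration inhibiting visible growth.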

[4] = tested on: Streptococcus pneumoniae; test: Antibacterial activity against penicillin-resistant Streptococcus pneumoniae after 18 hrs by NCCLS agar dilution method
How it was run: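 Agar dilution was run on Mueller-Hinton agar supplemented with 5% sheep blood, with drug dilutions from 0.12 to 64 µg/ml. Test compounds were dissolved in 80% DMSO in water. Final inoculum was 10^7 CFU/ml, incubated at 35 °C for 18 h. MIC was the lowest concentration preventing visible growth.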

[5] = tested on: Haemophilus influenzae; test: Antibacterial activity against Haemophilus influenzae ATCC 49247 after 18 hrs by NCCLS agar dilution method; conditions: ATCC 49247, 18 h; how it was run: as §1
[6] = tested on: Escherichia coli; test: Antibacterial activity against Escherichia coli ATCC 25922 after 18 hrs by NCCLS agar dilution method; conditions: ATCC 25922, 18 h
How it was run: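 Agar dilution per NCCLS on Mueller-Hinton agar, drug dilutions 0.12–64 µg/ml. Linezolid dissolved in 40% water in ethanol, vancomycin in water, test agents in 80% DMSO in water. Inoculum 10^7 CFU/ml (final), incubated 35 °C for 18 h. MIC is the lowest concentration preventing visible growth.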

[7] = tested on: Moraxella catarrhalis; test: Antibacterial activity against Moraxella catarrhalis clinical isolate 112 after 18 hrs by NCCLS agar dilution method; conditions: clinical isolate 112, 18 h; how it was run: as §1
[8] = tested on: Staphylococcus; test: Antibacterial activity against methicillin-resistant coagulase-negative Staphylococcus after 18 hrs by NCCLS agar dilution method; how it was run: as §2
[9] = tested on: Moraxella catarrhalis; test: Antibacterial activity against Moraxella catarrhalis ATCC 8176 after 18 hrs by NCCLS agar dilution method; conditions: ATCC 8176, 18 h; how it was run: as §1
[10] = tested on: Staphylococcus aureus; test: Antibacterial activity against Staphylococcus aureus ATCC 25923 after 18 hrs by […] in presence of human plasma; conditions: ATCC 25923, Plasma
How it was run: (§3)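 To gauge plasma protein binding and/or plasma instability, MIC was determined in Mueller-Hinton broth containing 50% human plasma. Linezolid served as a reference agent. Ratio compares this MIC with the MIC obtained without plasma.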

[11] = tested on: Moraxella catarrhalis; test: Antibacterial activity against Moraxella catarrhalis clinical isolate 255 after 18 hrs by NCCLS agar dilution method; conditions: clinical isolate 255, 18 h; how it was run: as §1
[12] = tested on: Moraxella catarrhalis; test: Antibacterial activity against Moraxella catarrhalis clinical isolate 36 after 18 hrs by NCCLS agar dilution method; conditions: clinical isolate 36, 18 h; how it was run: as §1
[13] = tested on: Moraxella catarrhalis; test: Antibacterial activity against Moraxella catarrhalis clinical isolate 2824 after 18 hrs by NCCLS agar dilution method; conditions: clinical isolate 2824, 18 h; how it was run: as §1
[14] = tested on: Moraxella catarrhalis; test: Antibacterial activity against Moraxella catarrhalis clinical isolate 138 after 18 hrs by NCCLS agar dilution method; conditions: clinical isolate 138, 18 h; how it was run: as §1
[15] = tested on: Staphylococcus aureus; test: Antibacterial activity against Staphylococcus aureus ATCC 25923 after 18 hrs by NCCLS agar dilution method; conditions: ATCC 25923, 18 h
How it was run: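 Plain Mueller-Hinton agar, agar dilution per NCCLS, concentrations 0.12–64 µg/ml. Test agents in 80% DMSO in water, linezolid in 40% water in ethanol, vancomycin in water. Final inoculum 10^7 CFU/ml, 35 °C for 18 h. MIC = lowest concentration inhibiting visible growth.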

[16] = tested on: Staphylococcus aureus; test: Antibacterial activity against methicillin-susceptible Staphylococcus aureus after 18 hrs by NCCLS agar dilution method; how it was run: as §2
[17] = tested on: Moraxella catarrhalis; test: Antibacterial activity against Moraxella catarrhalis clinical isolate 3447 after 18 hrs by NCCLS agar dilution method; conditions: clinical isolate 3447, 18 h; how it was run: as §1
[18] = tested on: Staphylococcus aureus; test: Antibacterial activity against methicillin-resistant Staphylococcus aureus after 18 hrs by NCCLS agar dilution method; how it was run: as §2
[19] = tested on: Staphylococcus; test: Antibacterial activity against methicillin-susceptible coagulase-negative Staphylococcus after 18 hrs by NCCLS agar dilution method; how it was run: as §2
[20] = tested on: Enterococcus; test: Antibacterial activity against vancomycin-resistant Enterococcus after 18 hrs by NCCLS agar dilution method; how it was run: as §2
[21] = tested on: Staphylococcus aureus; test: Ratio of MIC for Staphylococcus aureus ATCC 25923 to MIC for Staphylococcus aureus ATCC 25923 in presence of human plasma; how it was run: as §3
[22] = tested on: Moraxella catarrhalis; test: Ratio of linezolid MIC to compound MIC for Moraxella catarrhalis ATCC 8176

| SMILES | MIC [1] [µg/mL] | MIC [2] [µg/mL] | MIC [3] [µg/mL] | MIC [4] [µg/mL] | MIC [5] [µg/mL] | MIC [6] [µg/mL] | MIC [7] [µg/mL] | MIC [8] [µg/mL] | MIC [9] [µg/mL] | MIC [10] [µg/mL] | MIC [11] [µg/mL] | MIC [12] [µg/mL] | MIC [13] [µg/mL] | MIC [14] [µg/mL] | MIC [15] [µg/mL] | MIC [16] [µg/mL] | MIC [17] [µg/mL] | MIC [18] [µg/mL] | MIC [19] [µg/mL] | MIC [20] [µg/mL] | other results |
| --- | --- | --- | --- | --- | --- | --- | --- | --- | --- | --- | --- | --- | --- | --- | --- | --- | --- | --- | --- | --- | --- |
| Cc1cn(C[C@H]2CN(c3ccc(N4CCN(C(=O)CNC(=O)c5ccccc5)CC4)c(F)c3)C(=O)O2)nn1 | 4 (≈ 7.67 µM) | 4 (≈ 7.67 µM) | 0.5 (≈ 0.959 µM) | 2 (≈ 3.83 µM) | 32 (≈ 61.4 µM) | > 64 | 4 (≈ 7.67 µM) | 0.5 (≈ 0.959 µM) | 8 (≈ 15.3 µM) | 16 | 4 (≈ 7.67 µM) | 4 (≈ 7.67 µM) | 4 (≈ 7.67 µM) | 4 (≈ 7.67 µM) | 1 (≈ 1.92 µM) | 0.5 (≈ 0.959 µM) | 4 (≈ 7.67 µM) | 0.5 (≈ 0.959 µM) | 0.5 (≈ 0.959 µM) | 0.5 (≈ 0.959 µM) |  |
| O=C(NCC(=O)N1CCN(c2ccc(N3C[C@H](Cn4ccnn4)OC3=O)cc2F)CC1)c1cc([N+](=O)[O-])cc([N+](=O)[O-])c1 | 0.25 (≈ 0.418 µM) | 0.25 (≈ 0.418 µM) | 0.5 (≈ 0.837 µM) | 0.25 (≈ 0.418 µM) | 16 (≈ 26.8 µM) | > 64 | 0.25 (≈ 0.418 µM) | 0.5 (≈ 0.837 µM) | 0.5 (≈ 0.837 µM) | 16 | 0.25 (≈ 0.418 µM) | 0.25 (≈ 0.418 µM) | 0.25 (≈ 0.418 µM) | 0.25 (≈ 0.418 µM) | 1 (≈ 1.67 µM) | 0.5 (≈ 0.837 µM) | 0.25 (≈ 0.418 µM) | 0.5 (≈ 0.837 µM) | 0.5 (≈ 0.837 µM) | 1 (≈ 1.67 µM) | Ratio [21]: 16; Ratio [22]: 16 |
| Cc1cn(C[C@H]2CN(c3ccc(N4CCN(C(=O)CNC(=O)c5cc([N+](=O)[O-])cc([N+](=O)[O-])c5)CC4)c(F)c3)C(=O)O2)nn1 | 0.5 (≈ 0.818 µM) | 1 (≈ 1.64 µM) | 1 (≈ 1.64 µM) | 0.25 (≈ 0.409 µM) | > 16 | > 64 | 0.5 (≈ 0.818 µM) | 1 (≈ 1.64 µM) | 1 (≈ 1.64 µM) | 8 | 0.5 (≈ 0.818 µM) | 1 (≈ 1.64 µM) | 1 (≈ 1.64 µM) | 1 (≈ 1.64 µM) | 2 (≈ 3.27 µM) | 1 (≈ 1.64 µM) | 0.5 (≈ 0.818 µM) | 1 (≈ 1.64 µM) | 1 (≈ 1.64 µM) | 2 (≈ 3.27 µM) | Ratio [21]: 4; Ratio [22]: 8 |
| O=C(NCC(=O)N1CCN(c2ccc(N3C[C@H](Cn4ccnn4)OC3=O)cc2F)CC1)c1cccnc1 | 8 (≈ 15.7 µM) | 8 (≈ 15.7 µM) | 2 (≈ 3.93 µM) | 0.25 (≈ 0.492 µM) | 8 (≈ 15.7 µM) | > 64 | 8 (≈ 15.7 µM) | 1 (≈ 1.97 µM) | 8 (≈ 15.7 µM) | 8 | 8 (≈ 15.7 µM) | 8 (≈ 15.7 µM) | 8 (≈ 15.7 µM) | 8 (≈ 15.7 µM) | 2 (≈ 3.93 µM) | 1 (≈ 1.97 µM) | 8 (≈ 15.7 µM) | 1 (≈ 1.97 µM) | 1 (≈ 1.97 µM) | 2 (≈ 3.93 µM) |  |
